Results from different studies.
Compare with care: the assays were run in different laboratories.
Target: Tyrosine-protein kinase Srms (SRMS, Homo sapiens, UniProt Q9H3Y6)

SMILES	observed	action	method	tested at	quantity	result
Cc1ccc(C(=O)NCc2ccsc2)cc1C#Cc1cn(C(C)C)c2ncnc(N)c12	enzyme activity	inhibitor		1 µM	activity vs control	31%
COc1cc2ncnc(Nc3ccc(Oc4ccccc4)c(C)c3C)c2cc1OC	enzyme activity	inhibitor		1 µM	inhibition	24%
CC/C(=N\NC(=O)NCc1cccc(O)c1)c1ccc(O)c(C)c1O	enzyme activity	inhibitor		0.1 µM	inhibition	1.1%
O=C1NC(=O)c2cc(Nc3ccc(F)cc3)c(Nc3ccc(F)cc3)cc21	cell-free assay			0.5 µM	remaining signal	95.5%
O=C(Nc1ccc(Oc2ccc(F)cc2)cc1)N1CCc2ncccc2[C@H]1c1ccc(F)cc1	cell-free assay		competition with immobilised ligand	1 µM	remaining binding	94%
Nc1ncnc2occ(-c3ccc(NC(=O)Nc4cc(C(F)(F)F)ccc4F)cc3)c12	cell-free assay	inhibitor		20 µM	remaining signal	0.8%
O=C(Nc1cnn(-c2csc(C(=O)NC3COC3)c2)c1)Nc1c(F)cccc1Cl	enzyme activity	inhibitor		5 µM	remaining activity	105%
C[C@H](c1ccnc(Nc2nc3ccc(-c4cc(N(C)C)ncn4)cc3[nH]2)c1)N1CCN(C(=O)CC(F)(F)F)CC1	cell-free assay		competition with immobilised ligand	0.1 µM	remaining binding	97%
Cc1ccc(C(=O)Nc2ccc(CN3CCN(C)CC3)c(C(F)(F)F)c2)cc1C#Cc1cnc2cccnn12	enzyme activity	inhibitor		23.5 nM	remaining activity	40%
CC(C)(C)c1nc2c(s1)c1nc(N)ncc1c1ccc(NS(=O)(=O)c3c(F)cccc3F)c(F)c12	enzyme activity	inhibitor	radiometric	1 µM	remaining activity	70%
N#CCCc1ccc2c(c1)-c1[nH]c3ccc([N+](=O)[O-])cc3c1CC(=O)N2	cell-free assay			0.5 µM	remaining signal	78.6%
C[C@H](c1ccc(F)cc1)N(Cc1cccc(C(=O)O)c1)C(=O)c1cnc2ccccc2c1	cell-free assay		competition with immobilised ligand	1 µM	remaining binding	100%
